Laboratory results published in PMC4203514 (Autophagy, 2014).

Tested on: patients with advanced solid tumors
Assay: Treatment-related adverse events by grade
Type: in vivo, human
Outline: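 Patients who took at least one dose of the oral test compound, given with a dose-intense oral alkylating agent, were evaluable for toxicity. Adverse events were graded by NCI Common Toxicity Criteria v3.0, and haematological toxicities were attributed to the alkylating agent. Complete blood counts were done weekly for the first 6 wk and biweekly thereafter. Treatment ran in 28 d cycles.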

[1] = all patients (37 evaluable for toxicities)

**Q.** `CCN(CCO)CCCC(C)Nc1ccnc2cc(Cl)ccc12` (stereo not drawn) [HCQ, hydroxychloroquine] was tested. Which “Anorexia G1/G2” value (HCQ 400 mg (n = 4) with TMZ) did it give?
**A.** 1 (25) No. (%)

**Q.** What about the “Diarrhea G1/G2” value (HCQ 400 mg (n = 4) with TMZ) of the same compound?
**A.** 1 (25) No. (%)

**Q.** And the “Fatigue G1/G2” value (HCQ 400 mg (n = 4) with TMZ)?
**A.** 2 (50) No. (%)

**Q.** And the “Hypotension G1/G2” value (HCQ 400 mg (n = 4) with TMZ)?
**A.** 1 (25) No. (%)

**Q.** And the “Lymphopenia G3/G4” value (HCQ 400 mg (n = 4) with TMZ)?
**A.** 2 (50) No. (%)

**Q.** And the “Myalgias G1/G2” value (HCQ 400 mg (n = 4) with TMZ)?
**A.** 1 (25) No. (%)

**Q.** And the “Nausea G1/G2” value (HCQ 400 mg (n = 4) with TMZ)?
**A.** 4 (100) No. (%)

**Q.** And the “Thrombocytopenia G1/G2” value (HCQ 400 mg (n = 4) with TMZ)?
**A.** 1 (25) No. (%)

**Q.** And the “Vomiting G1/G2” value (HCQ 400 mg (n = 4) with TMZ)?
**A.** 3 (75) No. (%)

**Q.** And the “Anorexia G1/G2” value (HCQ 800 mg (n = 15) with TMZ)?
**A.** 5 (33) No. (%)

**Q.** And the “Constipation G1/G2” value (HCQ 800 mg (n = 15) with TMZ)?
**A.** 4 (27) No. (%)

**Q.** And the “Diarrhea G1/G2” value (HCQ 800 mg (n = 15) with TMZ)?
**A.** 2 (13) No. (%)

**Q.** And the “Dyspepsia G1/G2” value (HCQ 800 mg (n = 15) with TMZ)?
**A.** 1 (7) No. (%)

**Q.** What about the “Fatigue G1/G2” value (HCQ 800 mg (n = 15) with TMZ) of the same compound?
**A.** 7 (47) No. (%)

**Q.** What about the “Headaches G1/G2” value (HCQ 800 mg (n = 15) with TMZ) of the same compound?
**A.** 2 (13) No. (%)

**Q.** And the “Leukopenia G3/G4” value (HCQ 800 mg (n = 15) with TMZ)?
**A.** 1 (7) No. (%)

**Q.** What about the “Lymphopenia G1/G2” value (HCQ 800 mg (n = 15) with TMZ) of the same compound?
**A.** 3 (20) No. (%)

**Q.** And the “Lymphopenia G3/G4” value (HCQ 800 mg (n = 15) with TMZ)?
**A.** 1 (7) No. (%)

**Q.** And the “Myalgias G1/G2” value (HCQ 800 mg (n = 15) with TMZ)?
**A.** 1 (7) No. (%)

**Q.** What about the “Nausea G1/G2” value (HCQ 800 mg (n = 15) with TMZ) of the same compound?
**A.** 6 (40) No. (%)

**Q.** And the “Neutropenia G3/G4” value (HCQ 800 mg (n = 15) with TMZ)?
**A.** 2 (13) No. (%)

**Q.** And the “Pruritus G1/G2” value (HCQ 800 mg (n = 15) with TMZ)?
**A.** 1 (7) No. (%)

**Q.** And the “Rash G1/G2” value (HCQ 800 mg (n = 15) with TMZ)?
**A.** 2 (13) No. (%)

**Q.** What about the “Taste change G1/G2” value (HCQ 800 mg (n = 15) with TMZ) of the same compound?
**A.** 1 (7) No. (%)

**Q.** What about the “Thrombocytopenia G3/G4” value (HCQ 800 mg (n = 15) with TMZ) of the same compound?
**A.** 2 (13) No. (%)

**Q.** And the “Vomiting G1/G2” value (HCQ 800 mg (n = 15) with TMZ)?
**A.** 3 (20) No. (%)

**Q.** What about the “Abdominal pain G1/G2” value (HCQ 1000 mg (n = 7) with TMZ) of the same compound?
**A.** 2 (29) No. (%)

**Q.** And the “Anemia G3/G4” value (HCQ 1000 mg (n = 7) with TMZ)?
**A.** 1 (14) No. (%)

**Q.** What about the “Anorexia G1/G2” value (HCQ 1000 mg (n = 7) with TMZ) of the same compound?
**A.** 1 (14) No. (%)

**Q.** And the “Constipation G1/G2” value (HCQ 1000 mg (n = 7) with TMZ)?
**A.** 1 (14) No. (%)

**Q.** And the “Diarrhea G1/G2” value (HCQ 1000 mg (n = 7) with TMZ)?
**A.** 3 (43) No. (%)

**Q.** And the “Dizziness G1/G2” value (HCQ 1000 mg (n = 7) with TMZ)?
**A.** 1 (14) No. (%)

**Q.** And the “Fatigue G1/G2” value (HCQ 1000 mg (n = 7) with TMZ)?
**A.** 5 (71) No. (%)

**Q.** What about the “Headaches G1/G2” value (HCQ 1000 mg (n = 7) with TMZ) of the same compound?
**A.** 1 (14) No. (%)

**Q.** And the “Lymphopenia G1/G2” value (HCQ 1000 mg (n = 7) with TMZ)?
**A.** 1 (14) No. (%)

**Q.** What about the “Nausea G1/G2” value (HCQ 1000 mg (n = 7) with TMZ) of the same compound?
**A.** 5 (71) No. (%)

**Q.** What about the “Pruritus G1/G2” value (HCQ 1000 mg (n = 7) with TMZ) of the same compound?
**A.** 1 (14) No. (%)

**Q.** And the “Rash G3/G4” value (HCQ 1000 mg (n = 7) with TMZ)?
**A.** 1 (14) No. (%)

**Q.** What about the “Taste change G1/G2” value (HCQ 1000 mg (n = 7) with TMZ) of the same compound?
**A.** 1 (14) No. (%)

**Q.** What about the “Thrombocytopenia G1/G2” value (HCQ 1000 mg (n = 7) with TMZ) of the same compound?
**A.** 2 (29) No. (%)

**Q.** What about the “Vomiting G1/G2” value (HCQ 1000 mg (n = 7) with TMZ) of the same compound?
**A.** 2 (29) No. (%)

**Q.** What about the “Anemia G1/G2” value (HCQ 1200 mg (n = 8) with TMZ) of the same compound?
**A.** 1 (13) No. (%)

**Q.** What about the “Anorexia G1/G2” value (HCQ 1200 mg (n = 8) with TMZ) of the same compound?
**A.** 3 (38) No. (%)

**Q.** And the “Bradycardia G1/G2” value (HCQ 1200 mg (n = 8) with TMZ)?
**A.** 1 (13) No. (%)

**Q.** What about the “Constipation G1/G2” value (HCQ 1200 mg (n = 8) with TMZ) of the same compound?
**A.** 2 (25) No. (%)

**Q.** And the “Diarrhea G1/G2” value (HCQ 1200 mg (n = 8) with TMZ)?
**A.** 2 (25) No. (%)

**Q.** What about the “Fatigue G1/G2” value (HCQ 1200 mg (n = 8) with TMZ) of the same compound?
**A.** 7 (88) No. (%)

**Q.** What about the “Hypotension G1/G2” value (HCQ 1200 mg (n = 8) with TMZ) of the same compound?
**A.** 1 (13) No. (%)

**Q.** What about the “Lymphopenia G3/G4” value (HCQ 1200 mg (n = 8) with TMZ) of the same compound?
**A.** 1 (13) No. (%)

**Q.** And the “Nausea G1/G2” value (HCQ 1200 mg (n = 8) with TMZ)?
**A.** 4 (50) No. (%)

**Q.** What about the “Nausea G3/G4” value (HCQ 1200 mg (n = 8) with TMZ) of the same compound?
**A.** 1 (13) No. (%)

**Q.** And the “Rash G1/G2” value (HCQ 1200 mg (n = 8) with TMZ)?
**A.** 1 (13) No. (%)

**Q.** And the “Thrombocytopenia G1/G2” value (HCQ 1200 mg (n = 8) with TMZ)?
**A.** 1 (13) No. (%)

**Q.** What about the “Vomiting G1/G2” value (HCQ 1200 mg (n = 8) with TMZ) of the same compound?
**A.** 2 (25) No. (%)

**Q.** And the “Vomiting G3/G4” value (HCQ 1200 mg (n = 8) with TMZ)?
**A.** 1 (13) No. (%)

**Q.** What about the “≥ grade 1 treatment-related anorexia” value [1] of the same compound?
**A.** 35%

**Q.** What about the “≥ grade 1 treatment-related constipation” value [1] of the same compound?
**A.** 22%

**Q.** And the “≥ grade 1 treatment-related diarrhea” value [1]?
**A.** 24%

**Q.** And the “≥ grade 1 treatment-related fatigue” value [1]?
**A.** 97%

**Q.** What about the “≥ grade 1 treatment-related nausea” value [1] of the same compound?
**A.** 65%
